In ChEMBL document CHEMBL2321842, “Rapid Determination of Ionization Constants (pK a) by UV Spectroscopy Using 96-Well Microtiter Plates” (ACS Med Chem Lett, 2013):

Assay: Dissociation constant, pKa of the compound at pH 3 to 12 by UV spectroscopy
Assay type: physicochemical
Procedure, shortened: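 UV-spectrophotometric titration in microplate wells. 10 mM DMSO stock diluted into buffers to 0.2 mM final (0.1 mM if spectra saturated), 2% v/v DMSO. Buffers: acetate, phosphate, borax, glycine/NaOH, pH 3–12.6, ionic strength 0.1 M (KCl), 30 °C. Spectra read at 2 nm resolution. Total absorbance difference at two analytical wavelengths fitted against pH by nonlinear regression. Mean of ≥3 independent runs ± SD.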

| Structure (SMILES) | pKa |
| --- | --- |
| CON1CCN/C1=N/c1ccc(CCc2ccc(/N=C3\NCCN3OC)cc2)cc1 | 8.01 |
| N=C(N)Oc1ccc(Oc2ccc(OC(=N)N)cc2)cc1 | 10.7 |
| O=[N+]([O-])c1ccc(O)cc1 [P-NITROPHENOL] | 6.87 |
| CON1CCN/C1=N\c1ccc(NC(=O)Nc2ccc(/N=C3\NCCN3OC)cc2)cc1 | 7.95 |
| O=C(Nc1ccc(NC2=NCCN2)cc1)Nc1ccc(NC2=NCCN2)cc1 | 10.3 |
| CCON1CCN/C1=N/c1ccc(C(=O)Nc2ccc(/N=C3\NCCN3OCC)cc2)cc1 | 7.34 |
| CCON1CCN/C1=N/c1ccc(CCc2ccc(/N=C3\NCCN3OCC)cc2)cc1 | 8.01 |
| c1cc(NC2=NCCN2)ccc1CCc1ccc(NC2=NCCN2)cc1 | 10.7 |
| Clc1cccc(Cl)c1N=C1NCCN1 [CLONIDINE] | 8.14 |
| O=[N+]([O-])c1c[nH]cn1 | 9.2 |
| CCON1CCN/C1=N\c1ccc(NC(=O)Nc2ccc(/N=C3\NCCN3OCC)cc2)cc1 | 8.27 |
| CON1CCN/C1=N/c1ccc(C(=O)Nc2ccc(/N=C3\NCCN3OC)cc2)cc1 | 7.27 |
| Cc1nc2ccccc2[nH]1 | 6.22 |
| ON1CCN/C1=N/c1ccc(CCc2ccc(/N=C3\NCCN3O)cc2)cc1 | 7.97 |
| O=C(Nc1ccc(/N=C2\NCCN2O)cc1)c1ccc(/N=C2/NCCN2O)cc1 | 7.43 |
